B1: Osa-1-4 twister ribozyme (parent)
chain: CCGCCUAACACUGCCAAUGCCGGUCCCAAGCCCGGAUAAAAGUGGAGGGGGCGG

Variants of: B1
Assay: self-cleavage, relative activity (ratio to wild type); higher = more cleavage; co-transcriptional
In short: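 Relative activity is the fraction cleaved divided by that of the wild-type ribozyme. The library came from a DNA template for a 54-nucleotide Oryza sativa twister ribozyme, doped at the 48 positions downstream of the cleavage site with 97 % wild-type base and 1 % of each other base. After 2 h of in vitro transcription at 37 °C with co-transcriptional self-cleavage, the RNA was reverse-transcribed with a template-switching oligonucleotide, amplified by PCR and deep-sequenced, and reads with or without upstream sequence gave the cleavage status.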

Row | Variant | self-cleavage
1 | A7C G48A | 0.02
2 | A7C G48U | 0.01
3 | A7C G48C | 0.02
4 | A7G C21A | 0.1
5 | A7G C21U | 0.23
6 | A7G C21G | 0.03
7 | A7G | 0.49
8 | A7G U43A | 0.2
9 | A7G G42C | 0.08
10 | A7G G42A | 0.13
11 | A7G G42U | 0.05
12 | A7G C52U | 0.55
13 | A7G C52A | 0.29
14 | A7G C52G | 0.32
15 | A7C G44C | 0.05
16 | A7C G44U | 0.05
17 | A7C G44A | 0.05
18 | A7C G35U | 0.05
19 | A7C G35C | 0.04
20 | A7C G35A | 0.04
21 | A7G G51U | 0.08
22 | A7G G51A | 0.12
23 | A7G G51C | 0.05
24 | A7G U24C | 0.07

Row | Variant | self-cleavage
25 | A7G U24G | 0.04
26 | A7G U24A | 0.08
27 | A7G C26G | 0.19
28 | A7G C26A | 0.04
29 | A7G C26U | 0.13
30 | A7G C31G | 0.14
31 | A7G C31U | 0.09
32 | A7G C31A | 0.03
33 | A7C U18G | 0.08
34 | A7C U18C | 0.06
35 | A7C U18A | 0.04
36 | A7G C32U | 0.08
37 | A7G C32G | 0.09
38 | A7G C32A | 0.05
39 | A7C G49U | 0.02
40 | A7C G49C | 0.01
41 | A7C G49A | 0.02
42 | A7G G23C | 0.06
43 | A7G G23U | 0.04
44 | A7G G23A | 0.14
45 | A7G G54U | 0.36
46 | A7G G54C | 0.17
47 | A7G G54A | 0.19
48 | A7G G50C | 0.16

Row | Variant | self-cleavage
49 | A7G G50U | 0.16
50 | A7G G50A | 0.17
51 | A7C G23A | 0.05
52 | A7C G23C | 0.01
53 | A7C G23U | 0.02
54 | A7G C11G | 0.1
55 | A7G C11U | 0.15
56 | A7G C11A | 0.13
57 | A7C U12G | 0.09
58 | A7C U12A | 0.05
59 | A7C U12C | 0.04
60 | A7G A8G | 0.28
61 | A7G A8U | 0.1
62 | A7G A8C | 0.1
63 | A7C U43A | 0.06
64 | A7C U43G | 0.06
65 | A7C U43C | 0.04
66 | A7G G47U | 0.07
67 | A7G G47A | 0.08
68 | A7G G47C | 0.05
69 | A7G C33A | 0.07
70 | A7G C33U | 0.13
71 | A7G C33G | 0.03
72 | A7C G54A | 0.05

Row | Variant | self-cleavage
73 | A7C G54U | 0.06
74 | A7C G54C | 0.05
75 | A7G U37A | 0.27
76 | A7G U37C | 0.46
77 | A7G U37G | 0.58
78 | A7G C27A | 0.07
79 | A7G C27U | 0.1
80 | A7G C27G | 0.07
81 | A7G C14G | 0.32
82 | A7G C14A | 0.04
83 | A7G C14U | 0.1
84 | A7G C9G | 0.29
85 | A7G C9A | 0.11
86 | A7G C9U | 0.19
87 | A7C G50A | 0.04
88 | A7C G50U | 0.04
89 | A7C G50C | 0.04
90 | A7G G48C | 0.05
91 | A7G G48A | 0.06
92 | A7G G48U | 0.05
93 | A7G U18C | 0.25
94 | A7G U18G | 0.49
95 | A7G U18A | 0.38
96 | A7G G44U | 0.15

Row | Variant | self-cleavage
97 | A7G G44C | 0.21
98 | A7G G44A | 0.13
99 | A7C U37C | 0.06
100 | A7C U37G | 0.07
101 | A7C U37A | 0.02
102 | A7G G19C | 0.06
103 | A7G G19U | 0.07
104 | A7G G19A | 0.15
105 | A7C G22U | 0.04
106 | A7C G22C | 0.02
107 | A7C G22A | 0.07
108 | A7C U24C | 0.03
109 | A7C U24G | 0.01
110 | A7C U24A | 0.04
111 | A7G G13A | 0.06
112 | A7G G13U | 0.02
113 | A7G G13C | 0.03
114 | A7G G30A | 0.04
115 | A7G G30C | 0.03
116 | A7G G30U | 0.05
117 | A7G G45A | 0.08
118 | A7G G45U | 0.05
119 | A7G G45C | 0.04
120 | A7C G51C | 0.02

Row | Variant | self-cleavage
121 | A7C G51A | 0.04
122 | A7C G51U | 0.03
123 | A7C G34U | 0.05
124 | A7C G34A | 0.03
125 | A7C G34C | 0.04
126 | A7G C15U | 0.09
127 | A7G C15A | 0.12
128 | A7G C15G | 0.27
129 | A7G G35C | 0.1
130 | A7G G35A | 0.31
131 | A7G G35U | 0.2
132 | A7C G30C | 0.01
133 | A7C G30U | 0.01
134 | A7C G30A | 0.01
135 | A7C G53C | 0.01
136 | A7C G53A | 0.06
137 | A7C G53U | 0.03
138 | A7G C25G | 0.06
139 | A7G C25A | 0.05
140 | A7G C25U | 0.17
141 | A7G G49U | 0.05
142 | A7G G49A | 0.07
143 | A7G G49C | 0.05
144 | A7C G47A | 0.04

Row | Variant | self-cleavage
145 | A7C G47C | 0.02
146 | A7C G47U | 0.03
147 | A7C G45C | 0.01
148 | A7C G45A | 0.03
149 | A7C G45U | 0.02
150 | A7G U12C | 0.1
151 | A7G U12G | 0.12
152 | A7G U12A | 0.16
153 | A7G G22U | 0.1
154 | A7G G22C | 0.08
155 | A7G G22A | 0.18
156 | A7G G34C | 0.14
157 | A7G G34U | 0.12
158 | A7G G34A | 0.21
159 | A7C G42C | 0.03
160 | A7C G42U | 0.02
161 | A7C G42A | 0.04
162 | A7G G53A | 0.16
163 | A7G G53U | 0.1
164 | A7G G53C | 0.06
165 | A7G C20G | 0.11
166 | A7G C20A | 0.5
167 | A7G C20U | 0.43

— the RNAGym collection of RNA variant scans (doi:10.1002/anie.201605470)
